From ChEMBL document CHEMBL4138101, “Rhodium-catalyzed C-H bond activation for the synthesis of quinonoid compounds: Significant Anti-Trypanosoma cruzi activities and electrochemical studies of functionalized quinones” (Eur J Med Chem, 2017) come the findings set out here.

pIC50: −log10 of the molar value.

For data set [1], the system named is Trypanosoma cruzi. The experiment in a line: Antitrypanosomal activity against bloodstream forms of Trypanosoma cruzi Y isolated from parasite infected Albino Swiss mouse assessed as induction of parasite lysis incubated for 24 hrs by Neubauer chamber based cell counting method. In kind it is functional, organism-based. A digest of the protocol: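 Bloodstream trypomastigotes were taken from infected mice at peak parasitemia by differential centrifugation and resuspended at 10x10^6 cells/mL in DMES medium. They were mixed 1:1 with compound at twice the final concentration, with DMSO final ≤0.1%, and incubated at 37°C for 24 h. Benznidazole was the control. Counts were made in a Neubauer chamber, giving IC50/24 h as the concentration causing 50% parasite lysis.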

A short description of data set [2]: Selectivity index, ratio of LC50 for cytotoxicity against Swiss albino mouse peritoneal macrophages to IC50 for Antitrypanosomal activity against bloodstream forms of Trypanosoma cruzi Y isolated from parasite infected Albino Swiss mouse. The data set is classed as toxicity. The following applies: read-out: Ratio LC50/IC50.
Data set [3] is described as follows: Cytotoxicity against Swiss albino mouse peritoneal macrophages after 24 hrs by PrestoBlue dye based assay. The data set is classed as cell-based, Peritoneal macrophage. The following applies: read-out: LC50.
The subject of data set [4] is Trypanosoma cruzi. The experiment in a line: Potency index, ratio of juglone IC50 to compound IC50 for antitrypanosomal activity against bloodstream forms of Trypanosoma cruzi Y isolated from parasite infected Albino Swiss mouse. The data set is classed as functional.

As a reminder, the pIC50 is the IC50 on a negative log10 scale, so that one unit is a factor of ten. `Cc1cc(I)c2c(c1)C(=O)C=CC2=O`: the pIC50 in the data set on Trypanosoma cruzi [1] is 6.31. Further, the selectivity ratio in data set [2] is 24.7. Further, in data set [3], the CC50 at 24 h amounted to 12.1 µM.

For `CC1=CC(=O)c2c(O)cccc2C1=O` [PLUMBAGIN], the pIC50 in the data set on Trypanosoma cruzi [1] was 5.86.

Turning to `CC1=C(C)C(=O)C(I)=CC1=O`, in the data set with Trypanosoma cruzi [1], the pIC50 was 5.00. For the same molecule, the selectivity ratio in data set [2] was found to be 1.5. Also, the CC50 at 24 h in data set [3] came to 15.4 µM.

Turning to `O=C1C(Br)=CC(=O)c2c(I)cccc21`, the pIC50 in the data set with Trypanosoma cruzi [1] is 5.86. In the data set with Trypanosoma cruzi [4], the Ratio was 4.7. For the same molecule, the selectivity ratio in data set [2] is 8.8. The CC50 at 24 h in data set [3] is 12.2 µM.

On to `Nc1c(I)ccc2c1C(=O)C=CC2=O`, for which the pIC50 in the data set on Trypanosoma cruzi [1] was 6.25. The selectivity ratio in data set [2] is 23.4. For the same molecule, in data set [3], the CC50 at 24 h amounted to 13.1 µM.

With `O=C1C=C([Se]c2ccccc2)C(=O)c2ccccc21`, the pIC50 with Trypanosoma cruzi [1] was 5.95. The selectivity ratio in data set [2] was 11.2. Moreover, in data set [3], the CC50 at 24 h turned out to be 12.7 µM.

On to `O=C1C=CC(=O)c2c(O)c(I)cc(I)c21`, for which the pIC50 in the data set with Trypanosoma cruzi [1] was 4.61. Also, the selectivity ratio in data set [2] is above 5.1. Also, the CC50 at 24 h in data set [3] was above 100 µM.

On to `COc1c(I)ccc2c1C(=O)C=CC2=O`, for which the pIC50 in the data set with Trypanosoma cruzi [1] was 5.87. Also, the selectivity ratio in data set [2] is 9.8. In data set [3], the CC50 at 24 h worked out at 13.3 µM.

On to `O=C1C=CC(=O)C(Br)=C1`, for which, in the data set on Trypanosoma cruzi [1], the pIC50 was 4.67. The selectivity ratio in data set [2] came to 1.6. For the same molecule, the CC50 at 24 h in data set [3] came to 34.4 µM.

Turning to `O=C1C=C(Br)C(=O)c2ccccc21` [2-Bromo-1,4-naphthoquinone], the pIC50 with Trypanosoma cruzi [1] was 5.86.

In the case of `COc1cc2c(c(I)c1OC)C(=O)C=CC2=O`, the pIC50 in the data set with Trypanosoma cruzi [1] is 5.79. Moreover, the selectivity ratio in data set [2] was 7.5. The CC50 at 24 h in data set [3] was 12.2 µM.

As for `O=C1C=CC(=O)C(I)=C1`, the pIC50 in the data set on Trypanosoma cruzi [1] is 4.22. For the same molecule, the CC50 at 24 h in data set [3] turned out to be 86 µM.

Turning to `COc1ccc(I)c2c1C(=O)C=CC2=O`, in the data set on Trypanosoma cruzi [1], the pIC50 was 5.45. For the same molecule, in data set [2], the selectivity ratio worked out at 3.8. The CC50 at 24 h in data set [3] amounted to 13.6 µM.

For the molecule `CCOC(=O)/C=C/c1cccc2c1C(=O)C=CC2=O`, the pIC50 in the data set with Trypanosoma cruzi [1] was 5.22. Moreover, the selectivity ratio in data set [2] was determined as 2.1. Further, in data set [3], the CC50 at 24 h stood at 12.7 µM.

Consider `O=C1C=C(I)C(=O)C(Cl)=C1Cl`, for which the negative-log IC50 (pIC50) with Trypanosoma cruzi [1] is 4.57. Further, the selectivity ratio in data set [2] is above 4.7. Also, the CC50 at 24 h in data set [3] is above 100 µM.

Regarding `CC(=O)Oc1cccc2c1C(=O)C(Br)=CC2=O`, the pIC50 in the data set with Trypanosoma cruzi [1] is 6.07.

Turning to `CC(C)(C)C1=CC(=O)C(Br)=CC1=O`, the pIC50 in the data set on Trypanosoma cruzi [1] was 4.85. For the same molecule, in data set [2], the selectivity ratio stood at 3. For the same molecule, in data set [3], the CC50 at 24 h worked out at 42.3 µM.

In the case of `O=C1C=C(I)C(=O)c2ccccc21`, the pIC50 in the data set with Trypanosoma cruzi [1] was 5.75. In data set [2], the selectivity ratio is 8.2. The CC50 at 24 h in data set [3] came to 14.7 µM.

Turning to `CC1=CC(=O)c2c(ccc(I)c2O)C1=O`, the pIC50 in the data set on Trypanosoma cruzi [1] is 6.00. Also, in data set [2], the selectivity ratio amounted to 15.8. In data set [3], the CC50 at 24 h came out at 15.7 µM.

For the molecule `O=C1C=CC(=O)c2c(I)ccc(I)c21`, the pIC50 with Trypanosoma cruzi [1] was 6.66. Besides, in data set [3], the CC50 at 24 h was found to be 12.9 µM.

In the case of `O=C1C(Br)=C(Br)C(=O)c2c(I)cccc21`, in the data set with Trypanosoma cruzi [1], the pIC50 was 5.65. In addition, the selectivity ratio in data set [2] came out at 5.3. Also, the CC50 at 24 h in data set [3] worked out at 11.8 µM.

On to `COc1c(I)ccc2c1C(=O)C=C(C)C2=O`, for which, in the data set on Trypanosoma cruzi [1], the pIC50 was 5.39. The selectivity ratio in data set [2] stood at 6.1. For the same molecule, in data set [3], the CC50 at 24 h was 24.7 µM.

Regarding `COC(=O)c1ccc(I)c2c1C(=O)C=CC2=O`, in the data set with Trypanosoma cruzi [1], the pIC50 was 5.79. In addition, the selectivity ratio in data set [2] came out at 8.7. Further, in data set [3], the CC50 at 24 h was determined as 13.9 µM.

For the molecule `O=C1C=C([Se]c2ccccc2)C(=O)C=C1[Se]c1ccccc1`, the pIC50 in the data set with Trypanosoma cruzi [1] was 4.08. Besides, in data set [2], the selectivity ratio is above 1.2. Moreover, in data set [3], the CC50 at 24 h is above 100 µM.

As for `COc1ccc2c(c1I)C(=O)C=CC2=O`, in the data set with Trypanosoma cruzi [1], the pIC50 was 5.93. Further, the selectivity ratio in data set [2] was found to be 12.1. In addition, the CC50 at 24 h in data set [3] is 14.2 µM.

On to `O=C1C=CC(=O)C([Se]c2ccccc2)=C1`, for which the pIC50 in the data set on Trypanosoma cruzi [1] was 4.80. Moreover, the selectivity ratio in data set [2] amounted to 0.86. Further, the CC50 at 24 h in data set [3] stood at 13.8 µM.

Regarding `COc1cccc2c1C(=O)C=CC2=O`, the pIC50 in the data set on Trypanosoma cruzi [1] was 5.99.

As to `COC1=C(I)C(=O)C(I)=C(OC)C1=O`, the pIC50 in the data set with Trypanosoma cruzi [1] was 5.71. Besides, the CC50 at 24 h in data set [3] was determined as 27.7 µM.

Turning to `O=C1C=CC(=O)c2c(I)cccc21`, the pIC50 with Trypanosoma cruzi [1] was 6.23. The selectivity ratio in data set [2] was 19.5. The CC50 at 24 h in data set [3] was found to be 11.5 µM.

For `O=C1C=CC(=O)c2c(C#Cc3ccccc3)cccc21`, in the data set with Trypanosoma cruzi [1], the negative logarithm of the IC50 (pIC50) is 5.66. Further, the selectivity ratio in data set [2] was determined as 5.7. In data set [3], the CC50 at 24 h was determined as 12.5 µM.

For `O=C1C(Cl)=C(Cl)C(=O)c2c(I)cccc21`, the pIC50 in the data set on Trypanosoma cruzi [1] is 5.14. Also, the selectivity ratio in data set [2] was 3.8. For the same molecule, in data set [3], the CC50 at 24 h worked out at 27.8 µM.

`COC1=C(I)C(=O)C=CC1=O`: in the data set on Trypanosoma cruzi [1], the pIC50 was 4.62. For the same molecule, in data set [2], the selectivity ratio was found to be 1.4. Further, the CC50 at 24 h in data set [3] came to 32.6 µM.

`O=C1C=CC(=O)c2c1ccc(I)c2O`: the pIC50 in the data set on Trypanosoma cruzi [1] was 4.38. The selectivity ratio in data set [2] is above 4.6. Also, the CC50 at 24 h in data set [3] is above 100 µM.

For the molecule `O=C1C=C(Br)C(=O)C(Cl)=C1Cl`, the negative logarithm of the IC50 (pIC50) with Trypanosoma cruzi [1] was 4.81. In data set [2], the selectivity ratio was above 6.5. Also, the CC50 at 24 h in data set [3] is above 100 µM.

Turning to `O=C1C=CC(=O)c2c(O)cccc21` [JUGLONE], the pIC50 in the data set with Trypanosoma cruzi [1] was 5.19.

For the molecule `CC(C)(C)C1=CC(=O)C(I)=CC1=O`, the pIC50 in the data set with Trypanosoma cruzi [1] is 4.89. For the same molecule, in data set [2], the selectivity ratio was determined as 2.8. Also, the CC50 at 24 h in data set [3] was found to be 35.9 µM.

With `O=C1C=CC(=O)c2c1cccc2-c1ccccc1`, the pIC50 in the data set on Trypanosoma cruzi [1] was 5.91. In the data set with Trypanosoma cruzi [4], the Ratio is on record as 5.2. The selectivity ratio in data set [2] was 10.2. Also, in data set [3], the CC50 at 24 h was 12.7 µM.

With `CC(=O)Oc1cccc2c1C(=O)C=CC2=O`, in the data set on Trypanosoma cruzi [1], the pIC50 was 6.80.

For the molecule `O=C(Cn1ccnc1[N+](=O)[O-])NCc1ccccc1` [BENZNIDAZOLE], the negative logarithm of the IC50 (pIC50) with Trypanosoma cruzi [1] is 5.01. Further, the selectivity ratio in data set [2] was above 413. For the same molecule, the CC50 at 24 h in data set [3] was above 4000 µM.

With `O=C1C=CC(=O)c2c(/C=C/c3ccccc3)cccc21`, the pIC50 in the data set with Trypanosoma cruzi [1] is 6.72. The selectivity ratio in data set [2] came out at 62.5. For the same molecule, in data set [3], the CC50 at 24 h was found to be 11.9 µM.
